Consider ten compounds from ChEMBL document CHEMBL1124649, “Platelet activating factor antagonists: synthesis and structure-activity studies of novel PAF analogues modified in the phosphorylcholine moiety” (J Med Chem, 1989).

The first test concerns Mus musculus. Kind of test: Time course of protecting effect on PAF-induced death in mice, at the dose of 1 mg/kg after 24 hr. Format: functional.
Details: not given
In a few lines:
(§1)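 Conscious male ICR-Jcl mice, 5-7 weeks old. Drug dissolved in saline (0.1 mL/10 g) given into the tail vein 8 or 24 h before PAF (50 μg/kg, iv); saline-only controls. Death defined as cessation of respiration. Survival rate recorded 60 min after PAF. 16 mice per compound, 142 controls; χ2 test versus control.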
In turn, `CCCCCCCCCCCCCCCCCCNC(=O)OCC(COC(=O)N(Cc1cccc[n+]1CC)C(C)=O)OC` (stereo not given) [CV-6209] gave a survival at 1 mg/kg of 69%.

Compound `CCCCCCCCCCCCCCCCCCNC(=O)OCC(COC(=O)N(Cc1csc[n+]1CC)C(C)=O)OC` (stereo not given) displayed a survival at 1 mg/kg of 25%.

The next test deals with Mus musculus. Put plainly: Time course of protecting effect on PAF-induced death in mice, at the dose of 1 mg/kg after 8 hr. In kind it is functional.
Details: not given
In a few lines: as §1
`CCCCCCCCCCCCCCCCCCNC(=O)OCC(COC(=O)N(Cc1cccc[n+]1CC)C(C)=O)OC` (stereo not given) [CV-6209] gave a survival at 1 mg/kg of 100%.

The compound `CCCCCCCCCCCCCCCCCCNC(=O)OCC(COC(=O)N(Cc1csc[n+]1CC)C(C)=O)OC` (stereo not given) returned a survival at 1 mg/kg of 75%.

For a further test, the system named is Rattus norvegicus. Kind of test: Compound was evaluated for the percent inhibition of the platelet activating factor (PAF) hypotension, after 5 min of intravenous injection of 1 mg/kg in rat. Format: functional.
Details: not given
What is called inhibition in vivo is the relative decrease from the control value, in per cent. The low end stands for a response near the control, the high end for a response far below the control. In turn, `CCCCCCCCCCCCCCCCCCNC(=O)OCC(COC(=O)N(Cc1cccc[n+]1CCCC)C(C)=O)OC` (stereo not given) yielded an inhibition in vivo at 1 mg/kg of 100%.

The compound `CCCCCCCCCCCCCCCCCCNC(=O)OCC(COC(=O)N(Cc1csc[n+]1C)C(C)=O)OC` (stereo not given) displayed an inhibition in vivo at 1 mg/kg of 92%.

In the case of `CCCCCCCCCCCCCCCCCCNC(=O)OCC(COC(=O)N(Cc1scc[n+]1C)C(C)=O)OC` (stereo not given), testing at 1 mg/kg gave an inhibition in vivo of 100%.

`CCCCCCCCCCCCCCCCCCNC(=O)OCC(COC(=O)N(Cc1cccc[n+]1C)C(C)=O)OC` (stereo not given): at 1 mg/kg the inhibition in vivo was 82%.

The next test has as its system Rattus norvegicus. Put plainly: Compound was evaluated for the percent inhibition of the platelet activating factor (PAF) hypotension, after 120 min of intravenous injection of 0.1 mg/kg in rat. The note with it: 2 h. Format: functional.
`CCCCCCCCCCCCCCCCCCNC(=O)OCC(COC(=O)N(Cc1cccc[n+]1CC)C(C)=O)OC` (stereo not given) [CV-6209] had an inhibition in vivo at 0.1 mg/kg of 34%.

`CCCCCCCCCCCCCCCCCCNC(=O)OCC(COC(=O)N(Cc1csc[n+]1CC)C(C)=O)OC` (stereo not given): 0.1 mg/kg produced 14% inhibition in vivo.

Take `CCCCCCCCCCCCCCCCCCNC(=O)OCC(COC(=O)N(Cc1scc[n+]1C)C(C)=O)OC` (stereo not given): testing at 0.1 mg/kg gave an inhibition in vivo of 0%.

Consider `CCCCCCCCCCCCCCCCCCNC(=O)OC[C@H](COC(=O)N(Cc1cccc[n+]1CC)C(C)=O)OC`, for which the inhibition in vivo at 0.1 mg/kg was 20%.

The compound `CCCCCCCCCCCCCCCCCCNC(=O)OC[C@@H](COC(=O)N(Cc1cccc[n+]1CC)C(C)=O)OC` came in with an inhibition in vivo at 0.1 mg/kg of 17%.

Take `CCCCCCCCCCCCCCCCCCNC(=O)OCC(COC(=O)N(Cc1scc[n+]1CC)C(C)=O)OC` (stereo not given): the inhibition in vivo at 0.1 mg/kg is 0%.

A further test concerns Rattus norvegicus. Put plainly: Compound was evaluated for the percent inhibition of the platelet activating factor (PAF) hypotension, after 120 min of intravenous injection of 1 mg/kg in rat. In kind it is functional. Conditions: 2 h.
`CCCCCCCCCCCCCCCCCCNC(=O)OCC(COC(=O)N(Cc1csc[n+]1C)C(C)=O)OC` (stereo not given) displayed an inhibition in vivo at 1 mg/kg of 4%.

In turn, `CCCCCCCCCCCCCCCCCCNC(=O)OCC(COC(=O)N(Cc1scc[n+]1C)C(C)=O)OC` (stereo not given) had an inhibition in vivo at 1 mg/kg of 30%.

For `CCCCCCCCCCCCCCCCCCNC(=O)OCC(COC(=O)N(Cc1cccc[n+]1C)C(C)=O)OC` (stereo not given), the inhibition in vivo at 1 mg/kg worked out at 33%.

The subject of another test is Rattus norvegicus. Kind of test: Compound was evaluated for the percent inhibition of the platelet activating factor (PAF) hypotension, after 5 min of intravenous injection of 0.1 mg/kg in rat. Format: functional.
Details: not given
As to `CCCCCCCCCCCCCCCCCCNC(=O)OCC(COC(=O)N(Cc1cccc[n+]1CC)C(C)=O)OC` (stereo not given) [CV-6209], the inhibition in vivo at 0.1 mg/kg was determined as 100%.

Consider `CCCCCCCCCCCCCCCCCCNC(=O)OCC(COC(=O)N(Cc1csc[n+]1CC)C(C)=O)OC` (stereo not given), for which testing at 0.1 mg/kg gave an inhibition in vivo of 100%.

On to `CCCCCCCCCCCCCCCCCCNC(=O)OCC(COC(=O)N(Cc1scc[n+]1C)C(C)=O)OC` (stereo not given), for which the inhibition in vivo at 0.1 mg/kg amounted to 43%.

In the case of `CCCCCCCCCCCCCCCCCCNC(=O)OCC(COC(=O)N(Cc1cccc[n+]1CCC)C(C)=O)OC` (stereo not given), at 0.1 mg/kg the inhibition in vivo was 45%.

Take `CCCCCCCCCCCCCCCCCCNC(=O)OC[C@H](COC(=O)N(Cc1cccc[n+]1CC)C(C)=O)OC`: the inhibition in vivo at 0.1 mg/kg is 100%.

In turn, `CCCCCCCCCCCCCCCCCCNC(=O)OC[C@@H](COC(=O)N(Cc1cccc[n+]1CC)C(C)=O)OC` yielded an inhibition in vivo at 0.1 mg/kg of 100%.

For the compound `CCCCCCCCCCCCCCCCCCNC(=O)OCC(COC(=O)N(Cc1scc[n+]1CC)C(C)=O)OC` (stereo not given), the inhibition in vivo at 0.1 mg/kg was 100%.

In a further test the test system is Rattus norvegicus. Kind of test: Compound was evaluated for the percent inhibition of the platelet activating factor (PAF) hypotension, after 60 min of intravenous injection of 0.1 mg/kg in rat. The note with it: 1 h. In kind it is functional.
As for `CCCCCCCCCCCCCCCCCCNC(=O)OCC(COC(=O)N(Cc1cccc[n+]1CC)C(C)=O)OC` (stereo not given) [CV-6209], the inhibition in vivo at 0.1 mg/kg is 55%.

Turning to `CCCCCCCCCCCCCCCCCCNC(=O)OCC(COC(=O)N(Cc1csc[n+]1CC)C(C)=O)OC` (stereo not given), the inhibition in vivo at 0.1 mg/kg is 40%.

As for `CCCCCCCCCCCCCCCCCCNC(=O)OCC(COC(=O)N(Cc1scc[n+]1C)C(C)=O)OC` (stereo not given), the inhibition in vivo at 0.1 mg/kg worked out at 6%.

`CCCCCCCCCCCCCCCCCCNC(=O)OCC(COC(=O)N(Cc1cccc[n+]1CCC)C(C)=O)OC` (stereo not given) displayed an inhibition in vivo at 0.1 mg/kg of 0%.

Take `CCCCCCCCCCCCCCCCCCNC(=O)OC[C@H](COC(=O)N(Cc1cccc[n+]1CC)C(C)=O)OC`: the inhibition in vivo at 0.1 mg/kg came out at 36%.

The compound `CCCCCCCCCCCCCCCCCCNC(=O)OC[C@@H](COC(=O)N(Cc1cccc[n+]1CC)C(C)=O)OC` displayed an inhibition in vivo at 0.1 mg/kg of 54%.

`CCCCCCCCCCCCCCCCCCNC(=O)OCC(COC(=O)N(Cc1scc[n+]1CC)C(C)=O)OC` (stereo not given): the inhibition in vivo at 0.1 mg/kg was 3%.

In another test the test system is Rattus norvegicus. Kind of test: Compound was evaluated for the percent inhibition of the platelet activating factor (PAF) hypotension, after 60 min of intravenous injection of 1 mg/kg in rat. Conditions: 1 h. In kind it is functional.
As to `CCCCCCCCCCCCCCCCCCNC(=O)OCC(COC(=O)N(Cc1cccc[n+]1CCCC)C(C)=O)OC` (stereo not given), the inhibition in vivo at 1 mg/kg is 0%.

In the case of `CCCCCCCCCCCCCCCCCCNC(=O)OCC(COC(=O)N(Cc1csc[n+]1C)C(C)=O)OC` (stereo not given), testing at 1 mg/kg gave an inhibition in vivo of 29%.

Turning to `CCCCCCCCCCCCCCCCCCNC(=O)OCC(COC(=O)N(Cc1scc[n+]1C)C(C)=O)OC` (stereo not given), 1 mg/kg produced 100% inhibition in vivo.

`CCCCCCCCCCCCCCCCCCNC(=O)OCC(COC(=O)N(Cc1cccc[n+]1C)C(C)=O)OC` (stereo not given) returned an inhibition in vivo at 1 mg/kg of 39%.
